≈ marks a conversion by molar mass, not a printed value.
Experiments:
Aspergillus niger [1] = experiment: Antifungal activity against Aspergillus niger at 50 ug/ml incubated for 48 hrs by agar well diffusion method; format: functional; details: read-out: DIZ
How it was run: (§1)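 Compounds dissolved in DMSO at 5 mg mL⁻¹ and 5–20 µL added to 6 mm wells, giving 25, 50, 75, 100 µg per well. Bavistin was the positive control and DMSO the negative control. Plates incubated at 28 °C for 48 h, then inhibition zone diameter (mm) measured. Values are means of three determinations.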

Candida albicans [2] = experiment: Antifungal activity against Candida albicans at 75 ug/ml incubated for 48 hrs by agar well diffusion method; format: functional; details: read-out: DIZ; how it was run: as §1
Staphylococcus aureus [3] = experiment: Antibacterial activity against Staphylococcus aureus at 25 ug/ml incubated for 24 hrs by agar well diffusion method; format: functional; details: read-out: DIZ
How it was run: as §1, with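 “Bacteria grown in nutrient broth at 37 °C for 24 h, then subcultured at room temperature. Compounds” for “Compounds”, “Gentamicin” for “Bavistin”, “held” for “incubated”, “37” for “28”, “24” for “48”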

Aspergillus niger [4] = experiment: Antifungal activity against Aspergillus niger incubated for 48 to 72 hrs by microdilution method; format: functional
How it was run: (§2)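 Sabouraud agar plates inoculated with fungal suspension at 10⁵ CFU mL⁻¹ plus serially diluted compounds and bavistin reference, both in DMSO. Incubated at 25 °C for 48–72 h. MIC is the lowest concentration completely inhibiting growth. Values are means of three determinations.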

Candida albicans [5] = experiment: Antifungal activity against Candida albicans at 50 ug/ml incubated for 48 hrs by agar well diffusion method; format: functional; details: read-out: DIZ; how it was run: as §1
Aspergillus niger [6] = experiment: Antifungal activity against Aspergillus niger at 25 ug/ml incubated for 48 hrs by agar well diffusion method; format: functional; details: read-out: DIZ; how it was run: as §1
Staphylococcus aureus [7] = experiment: Antibacterial activity against Staphylococcus aureus at 100 ug/ml incubated for 24 hrs by agar well diffusion method; format: functional; details: read-out: DIZ
How it was run: as §1, with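 “Bacteria grown in nutrient broth at 37 °C for 24 h, then subcultured at room temperature. Compounds” for “Compounds”, “Gentamicin” for “Bavistin”, “held” for “incubated”, “37” for “28”, “24” for “48”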

Staphylococcus aureus [8] = experiment: Antibacterial activity against Staphylococcus aureus incubated for 24 hrs by microdilution method; format: functional
Staphylococcus aureus [9] = experiment: Antibacterial activity against Staphylococcus aureus at 75 ug/ml incubated for 24 hrs by agar well diffusion method; format: functional; details: read-out: DIZ
How it was run: as §1, with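 “Bacteria grown in nutrient broth at 37 °C for 24 h, then subcultured at room temperature. Compounds” for “Compounds”, “Gentamicin” for “Bavistin”, “held” for “incubated”, “37” for “28”, “24” for “48”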

Fusarium oxysporum [10] = experiment: Antifungal activity against Fusarium oxysporum at 100 ug/ml incubated for 48 hrs by agar well diffusion method; format: functional; details: read-out: DIZ; how it was run: as §1
Aspergillus niger [11] = experiment: Antifungal activity against Aspergillus niger at 100 ug/ml incubated for 48 hrs by agar well diffusion method; format: functional; details: read-out: DIZ; how it was run: as §1
Staphylococcus aureus [12] = experiment: Antibacterial activity against Staphylococcus aureus at 50 ug/ml incubated for 24 hrs by agar well diffusion method; format: functional; details: read-out: DIZ
How it was run: as §1, with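 “Bacteria grown in nutrient broth at 37 °C for 24 h, then subcultured at room temperature. Compounds” for “Compounds”, “Gentamicin” for “Bavistin”, “held” for “incubated”, “37” for “28”, “24” for “48”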

Fusarium oxysporum [13] = experiment: Antifungal activity against Fusarium oxysporum at 75 ug/ml incubated for 48 hrs by agar well diffusion method; format: functional; details: read-out: DIZ; how it was run: as §1
Klebsiella pneumoniae [14] = experiment: Antibacterial activity against Klebsiella pneumoniae at 50 ug/ml incubated for 24 hrs by agar well diffusion method; format: functional; details: read-out: DIZ
How it was run: as §1, with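 “Bacteria grown in nutrient broth at 37 °C for 24 h, then subcultured at room temperature. Compounds” for “Compounds”, “Gentamicin” for “Bavistin”, “held” for “incubated”, “37” for “28”, “24” for “48”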

Fusarium oxysporum [15] = experiment: Antifungal activity against Fusarium oxysporum at 25 ug/ml incubated for 48 hrs by agar well diffusion method; format: functional; details: read-out: DIZ; how it was run: as §1
Escherichia coli [16] = experiment: Antibacterial activity against Escherichia coli at 50 ug/ml incubated for 24 hrs by agar well diffusion method; format: functional; details: read-out: DIZ
How it was run: as §1, with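 “Bacteria grown in nutrient broth at 37 °C for 24 h, then subcultured at room temperature. Compounds” for “Compounds”, “Gentamicin” for “Bavistin”, “held” for “incubated”, “37” for “28”, “24” for “48”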

Candida albicans [17] = experiment: Antifungal activity against Candida albicans at 25 ug/ml incubated for 48 hrs by agar well diffusion method; format: functional; details: read-out: DIZ; how it was run: as §1
Escherichia coli [18] = experiment: Antibacterial activity against Escherichia coli incubated for 24 hrs by microdilution method; format: functional
Erythrocyte = experiment: Anti-inflammatory activity in human RBC assessed as inhibition of hypotonic solution-induced hemolysis after 10 mins by spectrophotometric method; format: functional, cell-based
How it was run: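 Human blood (heparinized) washed with 0.9% saline, packed cells made into a 40% v/v stock in isotonic phosphate buffer (154 mM NaCl, 10 mM sodium phosphate, pH 7.4). Stock RBC mixed with hypotonic buffer (50 mM NaCl, 10 mM phosphate, pH 7.4) plus sample at 20–100 µg mL⁻¹.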

Bacillus subtilis [19] = experiment: Antibacterial activity against Bacillus subtilis at 100 ug/ml incubated for 24 hrs by agar well diffusion method; format: functional; details: read-out: DIZ
How it was run: as §1, with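 “Bacteria grown in nutrient broth at 37 °C for 24 h, then subcultured at room temperature. Compounds” for “Compounds”, “Gentamicin” for “Bavistin”, “held” for “incubated”, “37” for “28”, “24” for “48”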

Bacillus subtilis [20] = experiment: Antibacterial activity against Bacillus subtilis at 75 ug/ml incubated for 24 hrs by agar well diffusion method; format: functional; details: read-out: DIZ
How it was run: as §1, with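 “Bacteria grown in nutrient broth at 37 °C for 24 h, then subcultured at room temperature. Compounds” for “Compounds”, “Gentamicin” for “Bavistin”, “held” for “incubated”, “37” for “28”, “24” for “48”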

Aspergillus niger [21] = experiment: Antifungal activity against Aspergillus niger at 75 ug/ml incubated for 48 hrs by agar well diffusion method; format: functional; details: read-out: DIZ; how it was run: as §1
Candida albicans [22] = experiment: Antifungal activity against Candida albicans at 100 ug/ml incubated for 48 hrs by agar well diffusion method; format: functional; details: read-out: DIZ; how it was run: as §1
Bacillus subtilis [23] = experiment: Antibacterial activity against Bacillus subtilis at 25 ug/ml incubated for 24 hrs by agar well diffusion method; format: functional; details: read-out: DIZ
How it was run: as §1, with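 “Bacteria grown in nutrient broth at 37 °C for 24 h, then subcultured at room temperature. Compounds” for “Compounds”, “Gentamicin” for “Bavistin”, “held” for “incubated”, “37” for “28”, “24” for “48”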

Staphylococcus aureus [24] = experiment: Induction of cell membrane damage in Staphylococcus aureus assessed as cell content leakage at MIC by spectrophotometric method; format: functional, organism-based; details: TDE = time-dependent effect
How it was run: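 Log-phase S. aureus inoculated into 0.1% sterile peptone water, with an untreated control, and held at 37 °C for 0, 30, 60 and 120 min. 1 mL of broth centrifuged and supernatant OD read at 260 nm to measure released DNA. Run in triplicate, repeated three times.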

Bacillus subtilis [25] = experiment: Antibacterial activity against Bacillus subtilis at 50 ug/ml incubated for 24 hrs by agar well diffusion method; format: functional; details: read-out: DIZ
How it was run: as §1, with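 “Bacteria grown in nutrient broth at 37 °C for 24 h, then subcultured at room temperature. Compounds” for “Compounds”, “Gentamicin” for “Bavistin”, “held” for “incubated”, “37” for “28”, “24” for “48”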

Fusarium oxysporum [26] = experiment: Antifungal activity against Fusarium oxysporum incubated for 48 to 72 hrs by microdilution method; format: functional; how it was run: as §2
Escherichia coli [27] = experiment: Antibacterial activity against Escherichia coli at 75 ug/ml incubated for 24 hrs by agar well diffusion method; format: functional; details: read-out: DIZ
How it was run: as §1, with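 “Bacteria grown in nutrient broth at 37 °C for 24 h, then subcultured at room temperature. Compounds” for “Compounds”, “Gentamicin” for “Bavistin”, “held” for “incubated”, “37” for “28”, “24” for “48”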

Escherichia coli [28] = experiment: Antibacterial activity against Escherichia coli at 25 ug/ml incubated for 24 hrs by agar well diffusion method; format: functional; details: read-out: DIZ
How it was run: as §1, with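 “Bacteria grown in nutrient broth at 37 °C for 24 h, then subcultured at room temperature. Compounds” for “Compounds”, “Gentamicin” for “Bavistin”, “held” for “incubated”, “37” for “28”, “24” for “48”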

Klebsiella pneumoniae [29] = experiment: Antibacterial activity against Klebsiella pneumoniae at 100 ug/ml incubated for 24 hrs by agar well diffusion method; format: functional; details: read-out: DIZ
How it was run: as §1, with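 “Bacteria grown in nutrient broth at 37 °C for 24 h, then subcultured at room temperature. Compounds” for “Compounds”, “Gentamicin” for “Bavistin”, “held” for “incubated”, “37” for “28”, “24” for “48”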

Klebsiella pneumoniae [30] = experiment: Antibacterial activity against Klebsiella pneumoniae incubated for 24 hrs by microdilution method; format: functional
Escherichia coli [31] = experiment: Antibacterial activity against Escherichia coli at 100 ug/ml incubated for 24 hrs by agar well diffusion method; format: functional; details: read-out: DIZ
How it was run: as §1, with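 “Bacteria grown in nutrient broth at 37 °C for 24 h, then subcultured at room temperature. Compounds” for “Compounds”, “Gentamicin” for “Bavistin”, “held” for “incubated”, “37” for “28”, “24” for “48”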

Fusarium oxysporum [32] = experiment: Antifungal activity against Fusarium oxysporum at 50 ug/ml incubated for 48 hrs by agar well diffusion method; format: functional; details: read-out: DIZ; how it was run: as §1
Klebsiella pneumoniae [33] = experiment: Antibacterial activity against Klebsiella pneumoniae at 25 ug/ml incubated for 24 hrs by agar well diffusion method; format: functional; details: read-out: DIZ
How it was run: as §1, with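 “Bacteria grown in nutrient broth at 37 °C for 24 h, then subcultured at room temperature. Compounds” for “Compounds”, “Gentamicin” for “Bavistin”, “held” for “incubated”, “37” for “28”, “24” for “48”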

Bacillus subtilis [34] = experiment: Antibacterial activity against Bacillus subtilis incubated for 24 hrs by microdilution method; format: functional
Klebsiella pneumoniae [35] = experiment: Antibacterial activity against Klebsiella pneumoniae at 75 ug/ml incubated for 24 hrs by agar well diffusion method; format: functional; details: read-out: DIZ
How it was run: as §1, with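 “Bacteria grown in nutrient broth at 37 °C for 24 h, then subcultured at room temperature. Compounds” for “Compounds”, “Gentamicin” for “Bavistin”, “held” for “incubated”, “37” for “28”, “24” for “48”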

Candida albicans [36] = experiment: Antifungal activity against Candida albicans incubated for 48 to 72 hrs by microdilution method; format: functional; how it was run: as §2

In the case of `CC(C)(C)OC(=O)N1CCC[C@H]1C(=O)Oc1ccc2c(=O)c3ccccc3oc2c1`, the zone of inhibition at 50 µg/mL (Aspergillus niger [1]) was 24 mm, the zone of inhibition at 75 µg/mL (Candida albicans [2]) was 27 mm and the zone of inhibition at 25 µg/mL (Staphylococcus aureus [3]) was 17 mm. For the same compound, the MIC (Aspergillus niger [4]) was 29 µg/mL (≈ 70.8 µM), the zone of inhibition at 50 µg/mL (Candida albicans [5]) was 22 mm and the zone of inhibition at 25 µg/mL (Aspergillus niger [6]) was 17 mm. It also gave a zone of inhibition at 100 µg/mL (Staphylococcus aureus [7]) of 33 mm, an MIC (Staphylococcus aureus [8]) of 27 µg/mL (≈ 65.9 µM) and a zone of inhibition at 75 µg/mL (Staphylococcus aureus [9]) of 29 mm. For the same compound, the zone of inhibition at 100 µg/mL (Fusarium oxysporum [10]) was 35 mm, the zone of inhibition at 100 µg/mL (Aspergillus niger [11]) was 33 mm and the zone of inhibition at 50 µg/mL (Staphylococcus aureus [12]) was 24 mm. The zone of inhibition at 75 µg/mL (Fusarium oxysporum [13]) was 29 mm, the zone of inhibition at 50 µg/mL (Klebsiella pneumoniae [14]) was 21 mm and the zone of inhibition at 25 µg/mL (Fusarium oxysporum [15]) was 20 mm. It also gave a zone of inhibition at 50 µg/mL (Escherichia coli [16]) of 26 mm, a zone of inhibition at 25 µg/mL (Candida albicans [17]) of 16 mm and an MIC (Escherichia coli [18]) of 25 µg/mL (≈ 61.1 µM). For the same compound, the IC50 (Erythrocyte) was 34 µg/mL (≈ 83 µM), the zone of inhibition at 100 µg/mL (Bacillus subtilis [19]) was 35 mm and the zone of inhibition at 75 µg/mL (Bacillus subtilis [20]) was 31 mm. For the same compound, the zone of inhibition at 75 µg/mL (Aspergillus niger [21]) was 30 mm, the zone of inhibition at 100 µg/mL (Candida albicans [22]) was 34 mm and the zone of inhibition at 25 µg/mL (Bacillus subtilis [23]) was 15 mm. For the same compound, the Activity (Staphylococcus aureus [24]) was “Tde”, the zone of inhibition at 50 µg/mL (Bacillus subtilis [25]) was 24 mm and the MIC (Fusarium oxysporum [26]) was 25 µg/mL (≈ 61.1 µM). It also gave a zone of inhibition at 75 µg/mL (Escherichia coli [27]) of 31 mm, a zone of inhibition at 25 µg/mL (Escherichia coli [28]) of 17 mm and a zone of inhibition at 100 µg/mL (Klebsiella pneumoniae [29]) of 32 mm. For the same compound, the MIC (Klebsiella pneumoniae [30]) was 24 µg/mL (≈ 58.6 µM), the zone of inhibition at 100 µg/mL (Escherichia coli [31]) was 36 mm and the zone of inhibition at 50 µg/mL (Fusarium oxysporum [32]) was 24 mm. For the same compound, the zone of inhibition at 25 µg/mL (Klebsiella pneumoniae [33]) was 13 mm, the MIC (Bacillus subtilis [34]) was 26 µg/mL (≈ 63.5 µM) and the zone of inhibition at 75 µg/mL (Klebsiella pneumoniae [35]) was 27 mm. The MIC (Candida albicans [36]) was 24 µg/mL (≈ 58.6 µM).

From ChEMBL document CHEMBL4261538, “Synthesis and molecular docking studies of xanthone attached amino acids as potential antimicrobial and anti-inflammatory agents” (Medchemcomm, 2017)
